Measured values of several laboratories.
Protocols differ between the studies behind these lines.
Target: Adenosine receptor A3 (ADORA3, Homo sapiens, UniProt P0DMS8)
One construct used (P0DMS8 1-318): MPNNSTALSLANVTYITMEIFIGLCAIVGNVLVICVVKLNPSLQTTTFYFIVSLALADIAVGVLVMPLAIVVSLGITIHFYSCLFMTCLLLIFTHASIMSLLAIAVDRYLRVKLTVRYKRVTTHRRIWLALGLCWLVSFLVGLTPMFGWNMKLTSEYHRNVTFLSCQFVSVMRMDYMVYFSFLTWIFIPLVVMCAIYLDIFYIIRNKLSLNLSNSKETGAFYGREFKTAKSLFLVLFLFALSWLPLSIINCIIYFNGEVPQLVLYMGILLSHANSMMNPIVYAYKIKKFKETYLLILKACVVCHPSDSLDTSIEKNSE

`OC[C@@]12C[C@@H]1[C@@H](n1cnc3c(NC(C4CCCC4)C4CCCC4)nc(Cl)nc31)[C@H](O)[C@@H]2O` has a Ki of 4380 nM (ligand displacement; radioligand).
The Ki of `CNC(=O)[C@@]12C[C@@H]1[C@@H](n1cnc3c(NCc4cccc(Cl)c4)nc(C#Cc4cccc(C(=O)NCCOCCOCCOCCOCCOCCOCCC(=O)N5CCC(c6ccc(-c7cc(C(=O)O)cc8cc(-c9ccc(C(F)(F)F)cc9)ccc78)cc6)CC5)c4)nc31)[C@H](O)[C@@H]2O` is reported as 3.6 nM (ligand displacement in cells; radioligand).
For `CNC(=O)[C@@]12C[C@@H]1[C@@H](n1cnc3c(NCc4cn(C56CC7CC(CC(C7)C5)C6)nn4)nc(Cl)nc31)[C@H](O)[C@@H]2O`, the Ki was 38.1 nM (ligand displacement; radioligand; cell membranes).
`CCNC(=O)C1OC(n2cnc3c(N)nc(NN=CC4CCC=CO4)nc32)C(O)C1O` (stereo not shown) gave a Ki of 16 nM (ligand displacement; radioligand).
With `Nc1nc2ccc(Cl)cc2c2nc(-c3ccco3)nn12` the Ki was 7.59 nM (ligand displacement in cells; BRET).
For `CCCCCN1CCCn2c1nc1c2c(=O)n(C)c(=O)n1C`, the Ki was > 10000 nM (ligand displacement; radioligand; cell membranes).
`O[C@@H]1[C@H](O)[C@@H]2C[C@@H]2[C@H]1n1cnc2c(NCc3cn(C45CC6CC(CC(C6)C4)C5)nn3)nc(Cl)nc21` has a Ki of 2190 nM (ligand displacement; radioligand; cell membranes).
`O=C(NCCC(c1ccccc1)c1ccccc1)[C@H]1S[C@@H](n2cnc3c(NCc4cccc(I)c4)ncnc32)[C@H](O)[C@@H]1O` gave a Ki of 116 nM (ligand displacement; radioligand).
`COCCOc1ccc(N2CCN(CCn3ncc4c3nc(N)n3nc(-c5ccco5)nc43)CC2)cc1` has a Ki of > 1000 nM (ligand displacement; radioligand; cell membranes).
The Ki of `CC(C)=CCNc1ncnc2c1ncn2[C@@H]1O[C@H](CO)[C@@H](O)[C@H]1O` is reported as 159 nM (ligand displacement; radioligand; cell membranes).
For `CN1CCCn2c1nc1c2c(=O)n(C)c(=O)n1C`, the Ki was > 10000 nM (ligand displacement; radioligand; cell membranes).
For `Nc1nc2c(cnn2CCc2ccccc2)c2nc(-c3ccco3)nn12`, the Ki was 158 nM (ligand displacement in cells; BRET).
`CCCN1CCCn2c1nc1c2c(=O)n(C)c(=O)n1C` gave a Ki of > 10000 nM (ligand displacement; radioligand; cell membranes).
For `CNC(=O)[C@@]12C[C@@H]1[C@@H](n1cnc3c(NCc4cn(-c5ccc(C(=O)NCCCF)cc5)nn4)nc(Cl)nc31)[C@H](O)[C@@H]2O`, the Ki was 36.7 nM (ligand displacement; radioligand; cell membranes).
`CCCCn1c(=O)c2[nH]c(C34CC5CC(CC3C5)C4)nc2n(CCCO)c1=O` gave a Ki of > 1000 nM (ligand displacement; radioligand; cell membranes).
With `NC1C(O)C(n2cnc3c(NCc4cccc(I)c4)ncnc32)C2CC12` (stereo not shown) the Ki was 5460 nM (ligand displacement; radioligand; cell membranes).
